FGF22 binding: shifts melting point of recombinant human FGF22. hit rate 1.5% among 340,000. activity (Tm shift, normalised), % at 9.99 µM. recombinant FGF22 thermal shift, SYPRO orange fluorescence; percent of sucrose octasulfate shift, DMSO zero. AID 651658;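 active = mean Tm shift, scaled 0 neutral to 100 positive control, at about 1.3% or above, every replicate too, limit read from the data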
Target sequence (Q9HCT0 whole entry, looked up): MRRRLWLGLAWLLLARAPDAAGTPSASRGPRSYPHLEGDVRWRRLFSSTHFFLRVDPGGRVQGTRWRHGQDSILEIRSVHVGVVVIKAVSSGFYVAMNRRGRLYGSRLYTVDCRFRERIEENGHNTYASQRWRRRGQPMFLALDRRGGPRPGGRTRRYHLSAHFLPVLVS
miR122 inh: blocks miR-122 activity in Huh7 sensor cells | Huh7 miR-122 Renilla luciferase sensor, 48 h; neutral wells = 0, positive control = 100 | activation (reporter increase), % at 12.5 µM | hit rate 0.3% among 340,000;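 active = mean replicate activation score at least 90 and every replicate individually at or above 90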;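 note: higher luciferase means less miR-122 activity so hits act as miR-122 inhibitors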
697 NFkB inh: inhibitors of the PMA/ionomycin-induced NF-kB reporter in 697 B cells. 697 B-cell NF-kB luciferase reporter, 16 h. hit rate 0.33% among 330,000. inhibition, % at 4 µM. AID 435022; in the data active = inhibition above about 35%
NR2E3 ag-1: activates human NR2E3 receptor. Q9Y5X4. CHO-S Gal4-NCOR/VP16-NR2E3 two-hybrid, luciferase. inhibition of corepressor binding, % at 3.98 µM. hit rate 0.35% among 360,000. AID 602229;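 active = inhibition above the mean of all tested compounds plus 3 SD, cut at about 70% in these data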;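 note: 0% = DMSO with NR2E3 transfected cells and 100% = cells lacking NR2E3 construct; higher means lower luciferase signal from less NR2E3 corepressor binding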
Target sequence (Q9Y5X4 whole entry, looked up, the tested form may be a part): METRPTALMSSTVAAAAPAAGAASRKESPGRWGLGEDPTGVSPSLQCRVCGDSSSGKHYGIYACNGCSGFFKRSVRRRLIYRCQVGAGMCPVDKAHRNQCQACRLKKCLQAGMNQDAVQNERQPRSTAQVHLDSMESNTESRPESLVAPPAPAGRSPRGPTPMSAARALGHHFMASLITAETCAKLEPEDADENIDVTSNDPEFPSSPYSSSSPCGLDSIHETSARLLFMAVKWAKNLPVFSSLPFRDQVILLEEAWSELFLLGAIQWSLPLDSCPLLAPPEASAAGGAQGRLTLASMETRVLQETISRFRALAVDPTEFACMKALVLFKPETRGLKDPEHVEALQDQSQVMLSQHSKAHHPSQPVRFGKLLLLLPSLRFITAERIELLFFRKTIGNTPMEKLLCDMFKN
NR2E3 ag-2: NR2E3 (human) agonism | GST-NR2E3/biotin-RetCOR TR-FRET, 1536-well | inhibition of corepressor binding, % at 4.78 µM | hit rate 0.12% among 320,000;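 active = percent inhibition above the cutoff of mean plus 3 SD of all tested compounds, set per screening campaign, cut at about 20% in these data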;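 note: 0% = DMSO wells and 100% = biotin wells as full block of FRET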
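Material: NR2E3–RetCOR corepressor complex / Amount: 1.35 nM GST-NR2E3 / Medium: Tris pH 7.5 / Compound: single nominal compound dose of 4.8 µM / Incubation: 5 h at 4 °C / Technique: TR-FRET, Eu(K)-anti-GST donor, streptavidin-D2 acceptor, ex 340, em 617/671 nm / Read-out basis: percent loss of FRET ratio relative to control wells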
Jurkat NFkB inh: inhibitors of the PMA/ionomycin-induced NF-kB reporter in Jurkat cells; inhibition, % at 4 µM; PMA/ionomycin-induced NF-kB luciferase reporter, luminescence; hit rate 0.53% among 330,000; in the data active = inhibition above about 50%
NR2E3 ag confirm: confirmation of human NR2E3 nuclear receptor agonists. cell-free NR2E3 corepressor release, TR-FRET, 5 h. hit rate 39% among 360. shares compounds with NR2E3 ag-2. activation (reported as inhibition), % at 3.98 µM; in the data active = activation above about 20%
PPARg-NCOR2 ctr: releases PPARgamma from NCOR2 in NR2E3 counter-screen; shares compounds with NR2E3 ag-2; TR-FRET PPARg-NCOR2 coregulator interaction, biochemical; inhibition, % at 3.98 µM; hit rate 45% among 360; in the data active = inhibition above about 20%;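 note: 0% = DMSO vehicle and 100% = wells without protein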
* = called active by the depositor; x = no result shown; [ ] = remark or other dose. Sampled rows, rich in hits. Any-hit rate of the full collection: about 2.2%.

SMILES | FGF22 binding | miR122 inh | 697 NFkB inh | NR2E3 ag-1 | NR2E3 ag-2 | Jurkat NFkB inh | NR2E3 ag confirm | PPARg-NCOR2 ctr
Cc1cc2ncc(C(=O)Nc3ccccc3)c(C)n2n1 | x | -8 | 10 | -12 | 2 | 24 | x | x
CCN(CC(=O)NC(C)(C)C)Cc1nc2c(Br)cc(Br)cc2c(=O)[nH]1 | 0 | x | -1 | -6 | 22* | -14 | 33* | 29*
Cn1c(=O)c2c(ncn2CC(=O)NC(C)(C)C)n(C)c1=O | 0 | x | 15 | -11 | 0 | 8 | x | x
O=C(C1=C(O)C(=O)N(CCCn2ccnc2)C1c1cccc(Br)c1)c1ccco1 (stereo not given) | 0 | x | 4 | 3 | 34* | -18 | 0 | 0
COc1cccc(C2C(C(=O)c3cc4ccccc4o3)=C(O)C(=O)N2c2cc(C)on2)c1OC (stereo not given) | x | -3 | 13 | 0 | 24* | -6 | 25* | 18
CN(C(=O)c1ccc(NC(=O)Cc2ccc(NC(=O)C3CCN(C(=O)C4CCCC4)CC3)cc2)cc1)C1CC1 | 0 | 0 | 7 | 16 | 25* | -12 | 15 | -5
COc1cc(C2C(C(=O)c3cc4ccccc4o3)=C(O)C(=O)N2c2cc(C)on2)cc(OC)c1OC (stereo not given) | 0 | -5 | 9 | -6 | 30* | -11 | 35* | 34*
Cc1cc(C=O)c(C)n1-c1cccc(C(=O)O)c1 | 0 | x | 26 | 6 | 4 | 16 | x | x
CN(C)c1ccc(N2CC(C)(C)C2=O)cc1 | 42 | 1 | 5 | -27 | -6 | -9 | x | x
C[C@H](CO)N1C[C@H](C)[C@H](CN(C)S(=O)(=O)c2ccc(Cl)cc2)Oc2ccc(NC(=O)Cc3cn(C)c4ccccc34)cc2CC1=O | x | -7[16.7 µM] | x | x | x | x | x | x
NNC(=O)c1sccc1OCc1cccc(C(F)(F)F)c1 | 0 | 5 | 5 | -15 | 0 | 0 | x | x
Cc1ccc(C2C(C(N)=S)=C(N)OC3=C2C(=O)CC(C)(C)C3)cc1 (stereo not given) | x | x | 3 | -1 | 26* | -8 | -1 | 65*
CCCOc1cccc(C2C(C(=O)c3cc4ccccc4o3)=C(O)C(=O)N2c2cc(C)on2)c1 (stereo not given) | 0 | 5 | -16 | -9 | 24* | -14 | 34* | 36*
CCOc1ccc(-c2cc(CCCC(=O)Nc3cc(OC)ccc3OC)no2)cc1 | x | 0 | 32 | -24 | 1 | 2 | x | x
COc1ccc(C(c2c(C)[nH]n(-c3ccccc3)c2=O)c2c(C)[nH]n(-c3ccccc3)c2=O)cc1OC | x | 2 | -25 | -16 | 30* | -7 | -12 | 39*
O=C(C[C@H]1C[C@H]2c3cc(NC(=O)CC4CC4)ccc3O[C@H]2[C@H](CO)O1)NCc1cccnc1 | 0 | 5[16.7 µM] | x | x | x | x | x | x
CNC(=O)C[C@H]1CC[C@H]2[C@H](COc3ccc(NC(=O)C4CC4)cc3C(=O)N2C)O1 | 0 | -7[16.7 µM] | x | x | x | x | x | x
Cc1noc(C)c1CSc1nc2ccccc2c(=O)n1-c1ccc(F)cc1F | x | 27 | -8 | -96 | 0 | 49 | x | x
Cc1c2cc(O)c(=O)cc-2oc2cc(O)c(O)cc12 | 0 | 5 | -10 | -15 | 40* | 12 | 20* | -14
COc1ccc(-c2ccc3c(c2)O[C@@H](CN(C)C(=O)Nc2ccccc2F)[C@@H](C)CN([C@@H](C)CO)S3(=O)=O)cc1 | 0 | 15[16.7 µM] | x | x | x | x | x | x
O=C1C=C(O)C(n2cncn2)C(c2ccc3c(c2)OCO3)C1 (stereo not given) | 0 | x | -5 | -15 | 24* | -3 | -8 | -2
COc1ccc(C[C@H]2CCc3cnnn3COC[C@H](c3ccccc3)NC2=O)cc1 | 0 | x | x | x | x | x | x | x
CCOC(=O)COc1cc(Br)c(/C=N/Nc2ccccc2)cc1OC | x | -9 | 7 | 28 | 26* | 16 | 1 | 1
C[C@@H]1CN([C@H](C)CO)C(=O)c2cc(NC(=O)Nc3ccc(C(F)(F)F)cc3)ccc2O[C@@H]1CN(C)C(=O)Nc1ccc(F)cc1 | 0 | 7[16.7 µM] | x | x | x | x | x | x
CO[C@@H]1CN(C)C(=O)c2ccc(NC(=O)C3CCC3)cc2OC[C@@H](C)N(C(=O)c2ccccc2)C[C@H]1C | 0 | -1[16.7 µM] | x | x | x | x | x | x
SMILES | FGF22 binding | miR122 inh | 697 NFkB inh | NR2E3 ag-1 | NR2E3 ag-2 | Jurkat NFkB inh | NR2E3 ag confirm | PPARg-NCOR2 ctr
Cc1ccc(O)c(C2=Nc3ccccc3N=C(c3ccco3)C2)c1 | x | -8 | -15 | -50 | 30* | 17 | 4 | 19
Cc1noc(C)c1S(=O)(=O)Nc1ccc2c(c1)CC(=O)N([C@@H](C)CO)C[C@H](C)[C@@H](CN(C)S(=O)(=O)c1cccs1)O2 | 0 | -1[16.7 µM] | x | x | x | x | x | x
Cc1c(Cl)c(-c2n[nH]c(=S)n2-c2ccc(F)cc2)nn1C | x | -13 | -17 | -10 | 21* | 8 | 15 | 17
c1ccc(-n2ncc3c2ncn2nc(-c4ccco4)nc32)cc1 | x | -8 | -7 | -96 | 48* | -12 | 18 | 59*
C[C@H]1CN([C@@H](C)CO)S(=O)(=O)c2ccc(-c3ccccc3F)cc2O[C@@H]1CN(C)C | 0 | 23[16.7 µM] | x | x | x | x | x | x
C=CCc1c(C)nc(SC)nc1Nc1ccc(C)cc1 | x | 11 | -8 | 12 | 25* | -4 | -4 | -6
CC(C)(c1cc(Cl)c(O)c(CN2CCOCC2)c1)c1cc(Cl)c(O)c(CN2CCOCC2)c1 | 0 | x | x | 22 | x | x | x | x
S=c1nc(Cc2ccccc2)[nH]c2ccccc12 | 0 | x | -39 | -7 | 23* | -20 | -4 | 8
Cc1ccc(C(=O)C2=C(O)C(=O)N(Cc3cccnc3)C2c2ccc(Br)cc2)o1 (stereo not given) | 0 | -7 | 17 | 16 | 21* | -4 | 22* | 18
COCCNC(=O)C[C@@H]1C[C@@H]2c3cc(NC(=O)C4CCC4)ccc3O[C@@H]2[C@H](CO)O1 | 0 | 4[16.7 µM] | x | x | x | x | x | x
COc1cccc(S(=O)(=O)Nc2ccc3c(c2)OC[C@@H](C)NC[C@@H](C)[C@H](OC)CN(C)C3=O)c1 | 0 | -2[16.7 µM] | x | x | x | x | x | x
COC(=O)Sc1nnc(-c2ccc(Br)cc2)o1 | x | x | -31 | x | 27* | -7 | 22* | 35*
O=C([C@@H]1[C@@H](CO)[C@@H]2Cn3c(ccc(-c4ccccc4)c3=O)[C@H]1N2CCC(F)(F)F)N1CCOCC1 | 1 | -2[16.7 µM] | x | x | x | x | x | x
